ChEMBL document CHEMBL1156486, “Discovery and characterization of a novel inhibitor of matrix metalloprotease-13 that reduces cartilage damage in vivo without joint fibroplasia side effects” (J Biol Chem, 2007)
Values after ≈ are worked out from the molar mass of the structure shown. Active and inactive are the calls of the source. The rule behind the calls is not given here.

Experiments:
Matrilysin = molecular target: T1, Matrilysin (Homo sapiens, UniProt P09237); experiment: Inhibition of MMP7
T1 sequence (P09237 whole entry): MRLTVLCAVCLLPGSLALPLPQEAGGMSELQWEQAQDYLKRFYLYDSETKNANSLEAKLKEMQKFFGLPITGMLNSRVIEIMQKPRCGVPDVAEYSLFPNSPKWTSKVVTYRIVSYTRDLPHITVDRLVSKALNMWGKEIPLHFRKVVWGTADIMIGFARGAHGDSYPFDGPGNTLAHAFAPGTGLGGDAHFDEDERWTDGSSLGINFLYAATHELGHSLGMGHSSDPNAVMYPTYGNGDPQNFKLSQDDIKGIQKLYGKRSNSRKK
Summary of the method: (§1)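 Buffer: 50 mM Hepes pH 7.0, 10 mM CaCl2, 1 mM DTNB, 0.005% Brij 35, 1% final DMSO. […] Initial rate read as A412 increase at 25 °C. At least triplicate inhibitor titrations. % of control activity fit to a sloped IC50 equation.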

Interstitial collagenase = molecular target: T2, Interstitial collagenase (Homo sapiens, UniProt P03956); experiment: Inhibition of MMP1
T2 sequence (P03956 whole entry): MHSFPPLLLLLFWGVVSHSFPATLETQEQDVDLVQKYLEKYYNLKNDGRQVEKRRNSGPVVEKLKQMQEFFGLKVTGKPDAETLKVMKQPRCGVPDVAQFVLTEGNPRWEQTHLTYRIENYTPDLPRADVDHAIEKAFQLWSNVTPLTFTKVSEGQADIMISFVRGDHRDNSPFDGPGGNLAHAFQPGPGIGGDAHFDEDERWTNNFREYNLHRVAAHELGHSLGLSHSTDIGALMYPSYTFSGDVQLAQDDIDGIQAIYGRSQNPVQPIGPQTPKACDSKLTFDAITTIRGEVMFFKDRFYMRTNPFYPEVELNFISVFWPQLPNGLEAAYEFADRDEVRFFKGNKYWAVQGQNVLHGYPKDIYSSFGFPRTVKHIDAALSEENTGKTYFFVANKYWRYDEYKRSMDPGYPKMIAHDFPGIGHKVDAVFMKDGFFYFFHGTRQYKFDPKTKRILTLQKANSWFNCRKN

[1] = molecular target: 72 kDa type IV collagenase (Homo sapiens, UniProt P08253); experiment: Inhibition of MMP2
Stromelysin-1 = Stromelysin-1 (Homo sapiens, UniProt P08254); experiment: Inhibition of MMP3 catalytic domain; summary of the method: as §1
[2] = molecular target: Macrophage metalloelastase (Homo sapiens, UniProt P39900); experiment: Inhibition of MMP12 catalytic domain; summary of the method: as §1
Neutrophil collagenase = Neutrophil collagenase (Homo sapiens, UniProt P22894); experiment: Inhibition of MMP8 catalytic domain
[3] = molecular target: T3, Matrix metalloproteinase-17 (Homo sapiens, UniProt Q9ULZ9); experiment: Inhibition of MMP17 catalytic domain; summary of the method: as §1
T3 sequence (Q9ULZ9 whole entry): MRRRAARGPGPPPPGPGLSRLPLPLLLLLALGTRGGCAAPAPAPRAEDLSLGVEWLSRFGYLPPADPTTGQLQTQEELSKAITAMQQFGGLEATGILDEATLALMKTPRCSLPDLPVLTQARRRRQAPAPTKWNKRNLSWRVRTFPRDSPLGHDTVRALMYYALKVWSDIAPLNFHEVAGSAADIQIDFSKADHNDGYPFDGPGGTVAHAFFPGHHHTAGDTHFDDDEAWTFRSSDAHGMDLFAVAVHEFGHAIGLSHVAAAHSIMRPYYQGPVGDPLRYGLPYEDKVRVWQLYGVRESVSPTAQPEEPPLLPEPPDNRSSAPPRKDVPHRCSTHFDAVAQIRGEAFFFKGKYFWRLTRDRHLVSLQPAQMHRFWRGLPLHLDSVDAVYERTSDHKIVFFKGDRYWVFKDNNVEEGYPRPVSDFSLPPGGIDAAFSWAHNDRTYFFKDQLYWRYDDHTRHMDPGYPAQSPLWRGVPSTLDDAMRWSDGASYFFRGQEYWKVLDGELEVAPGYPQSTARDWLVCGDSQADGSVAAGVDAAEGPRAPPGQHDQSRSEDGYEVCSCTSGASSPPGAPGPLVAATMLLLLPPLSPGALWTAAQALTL

[4] = molecular target: Matrix metalloproteinase-9 (Homo sapiens, UniProt P14780); experiment: Inhibition of MMP9
[5] = molecular target: Matrix metalloproteinase-14 (Homo sapiens, UniProt P50281); experiment: Inhibition of MMP14 catalytic domain; summary of the method: as §1
Collagenase 3 = Collagenase 3 (Homo sapiens, UniProt P45452)
[6] = Drug level in Sprague-Dawley rat model of musculoskeletal syndrome side effect at 2000 mg/kg/day, po after 14 days; type: ADME, organism-based; design: route oral; conditions: in vivo
[7] = Plasma concentration in New Zealand white rabbit osteoarthritis model at 30 mg/kg, po twice daily after 5 weeks; type: ADME, organism-based, Oryctolagus cuniculus; design: dose 30 mg/kg, route oral
[8] = Solubility in phosphate buffer at pH 7.5; type: physicochemical
[9] = Solubility in phosphate buffer at pH 6; type: physicochemical
[10] = Solubility in phosphate buffer at pH 6.5; type: physicochemical
Rattus norvegicus [11] = experiment: Inhibition of human MMP13-induced type 2 collagen degradation in rat cartilage damage model assessed as type2 collagen neoepitope biomarker level at 0.1 mg/kg, po by enzyme-linked immunosorbent assay; type: functional, organism-based; design: dose 0.1 mg/kg
Summary of the method: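 Rats (12 per group) dosed orally with vehicle or various doses; 3 h later knees injected intra-articularly with 12 µg activated full-length human MMP13. Sacrifice 2 h after injection; synovial space lavaged twice with 80 µl saline. Type II collagen neoepitope in lavage quantified by ELISA.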

Oryctolagus cuniculus [12] = experiment: Inhibition of cartilage damage in New Zealand white rabbit osteoarthritis model assessed as reduction of cartilage lesion on femoral condyles at 30 mg/kg, po twice daily after 5 weeks relative to control; type: functional, Condyle; design: scale not given: the % may be the effect or the level left
Summary of the method: (§2)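 Oral dosing 30 mg/kg or vehicle twice daily from day 1 post-op for 5 weeks. Joints removed, stained with India ink; two-dimensional lesion areas on tibial plateaus and femoral condyles measured; means ± S.E., compared to vehicle.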

[13] = AUC (0 to 24 hrs) in Sprague-Dawley rat model of musculoskeletal syndrome side effect at 2000 mg/kg/day, po after 14 days; type: ADME, organism-based; design: time < 24 hr, dose 2000 mg/kg/day, route oral; conditions: in vivo
Cartilage tissue = experiment: Inhibition of IL1alpha and oncostatin M-stimulated hydroxyproline release from bovine nasal cartilage; type: functional, tissue-based; conditions: Bos taurus
Summary of the method: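 Bovine nasal cartilage explants (1 × 3 mm, 9 per group) cultured 2 weeks with interleukin-1 (50 ng/ml) plus oncostatin M (50 ng/ml), with vehicle or up to 10 µM inhibitor. Medium refreshed twice weekly and pooled for hydroxyproline assay; remaining cartilage papain-digested and its hydroxyproline measured. IC50 taken from a plot of inhibition of cartilage degradation; means ± S.E.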

Rattus norvegicus [14] = experiment: Toxicity in Sprague-Dawley rat model of musculoskeletal syndrome side effect assessed as induction of joint fibroplasia at 2000 mg/kg/day, po after 14 days; type: organism-based; design: route oral; conditions: in vivo, 336 h
Summary of the method: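 Sprague-Dawley rats (6/sex) given vehicle or 2000 mg/kg/day orally for 14 days; a non-selective hydroxamate MMP inhibitor at 2000 mg/kg/day as positive control. Calcaneon tendon and femorotibial, tibiotarsal, humeroradial joints taken bilaterally; femorotibial joints formalin-fixed, decalcified, H&E-stained, examined by light microscopy for fibroplasia.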

[15] = molecular target: T4, A disintegrin and metalloproteinase with thrombospondin motifs 4 (Homo sapiens, UniProt O75173); experiment: Inhibition of human ADAMTS4 assessed as cleavage of aggrecan substrate
T4 sequence (O75173 whole entry): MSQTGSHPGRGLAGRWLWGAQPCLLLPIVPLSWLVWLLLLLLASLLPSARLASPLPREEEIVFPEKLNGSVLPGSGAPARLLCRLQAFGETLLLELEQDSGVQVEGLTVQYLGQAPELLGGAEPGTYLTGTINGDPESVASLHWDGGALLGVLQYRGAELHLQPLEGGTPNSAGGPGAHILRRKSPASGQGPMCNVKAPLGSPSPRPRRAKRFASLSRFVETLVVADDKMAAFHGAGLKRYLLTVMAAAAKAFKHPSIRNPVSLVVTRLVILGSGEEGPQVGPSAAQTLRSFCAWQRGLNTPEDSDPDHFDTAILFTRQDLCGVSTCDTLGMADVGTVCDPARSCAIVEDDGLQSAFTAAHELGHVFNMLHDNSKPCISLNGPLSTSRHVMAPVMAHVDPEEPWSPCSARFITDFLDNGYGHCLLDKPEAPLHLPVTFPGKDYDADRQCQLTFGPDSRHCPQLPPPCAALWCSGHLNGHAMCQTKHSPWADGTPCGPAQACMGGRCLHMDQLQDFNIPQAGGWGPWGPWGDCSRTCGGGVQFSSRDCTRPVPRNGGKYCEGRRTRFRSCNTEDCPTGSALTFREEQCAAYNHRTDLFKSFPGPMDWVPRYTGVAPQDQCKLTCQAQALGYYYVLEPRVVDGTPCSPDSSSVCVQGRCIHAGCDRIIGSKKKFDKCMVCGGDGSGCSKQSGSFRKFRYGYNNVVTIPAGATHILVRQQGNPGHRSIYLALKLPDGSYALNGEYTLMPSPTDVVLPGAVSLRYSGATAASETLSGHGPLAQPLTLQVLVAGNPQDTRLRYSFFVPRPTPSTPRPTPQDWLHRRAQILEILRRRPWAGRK
Summary of the method: (§3)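 Isolated human enzyme with native aggrecan as substrate. Cleavage quantified using the BC-3 neoepitope antibody.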

Oryctolagus cuniculus [16] = experiment: Inhibition of cartilage damage in New Zealand white rabbit osteoarthritis model assessed as reduction of cartilage lesion on tibial plateau at 30 mg/kg, po twice daily after 5 weeks relative to control; type: functional; design: scale not given: the % may be the effect or the level left; summary of the method: as §2
[17] = AUC (0 to 24 hrs) in New Zealand white rabbit osteoarthritis model at 30 mg/kg, po twice daily after 5 weeks; type: ADME, organism-based, Oryctolagus cuniculus; design: time < 24 hr, dose 30 mg/kg, route oral; conditions: in vivo
[18] = molecular target: T5, A disintegrin and metalloproteinase with thrombospondin motifs 5 (Homo sapiens, UniProt Q9UNA0); experiment: Inhibition of human ADAMTS5 assessed as cleavage of aggrecan substrate; summary of the method: as §3
T5 sequence (Q9UNA0 whole entry): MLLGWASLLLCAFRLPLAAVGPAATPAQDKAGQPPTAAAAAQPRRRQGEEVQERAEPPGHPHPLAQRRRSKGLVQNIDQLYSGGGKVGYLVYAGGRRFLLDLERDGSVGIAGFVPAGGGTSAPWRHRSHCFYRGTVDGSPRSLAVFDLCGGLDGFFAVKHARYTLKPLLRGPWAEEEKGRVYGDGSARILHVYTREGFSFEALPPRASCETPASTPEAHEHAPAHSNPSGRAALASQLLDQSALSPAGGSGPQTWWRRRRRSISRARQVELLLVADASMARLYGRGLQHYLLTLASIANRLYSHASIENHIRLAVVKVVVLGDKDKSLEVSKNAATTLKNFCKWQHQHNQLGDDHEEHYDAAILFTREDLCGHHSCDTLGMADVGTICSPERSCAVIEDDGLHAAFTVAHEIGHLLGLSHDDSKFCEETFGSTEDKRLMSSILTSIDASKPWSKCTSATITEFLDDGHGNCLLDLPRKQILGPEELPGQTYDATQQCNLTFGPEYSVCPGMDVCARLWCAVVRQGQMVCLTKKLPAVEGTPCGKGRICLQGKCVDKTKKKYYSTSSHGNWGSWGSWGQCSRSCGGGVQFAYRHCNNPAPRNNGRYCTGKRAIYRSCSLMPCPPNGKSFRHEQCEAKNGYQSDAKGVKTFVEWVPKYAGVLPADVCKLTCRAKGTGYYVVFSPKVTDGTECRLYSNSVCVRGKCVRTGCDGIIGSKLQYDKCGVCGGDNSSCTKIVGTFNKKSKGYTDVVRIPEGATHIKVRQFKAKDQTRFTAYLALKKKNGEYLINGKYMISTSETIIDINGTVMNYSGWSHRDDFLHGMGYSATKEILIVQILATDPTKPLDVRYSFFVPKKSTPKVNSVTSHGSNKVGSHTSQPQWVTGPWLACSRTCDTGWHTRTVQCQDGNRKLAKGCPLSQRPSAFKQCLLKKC

[19] = system: O=C(OCc1ccccc1)c1cn2c(=O)n(Cc3ccccc3)c(=O)cc2s1; conditions: Homo sapiens

Chain of Macrophage metalloelastase (P39900 whole entry, the tested form may be a part): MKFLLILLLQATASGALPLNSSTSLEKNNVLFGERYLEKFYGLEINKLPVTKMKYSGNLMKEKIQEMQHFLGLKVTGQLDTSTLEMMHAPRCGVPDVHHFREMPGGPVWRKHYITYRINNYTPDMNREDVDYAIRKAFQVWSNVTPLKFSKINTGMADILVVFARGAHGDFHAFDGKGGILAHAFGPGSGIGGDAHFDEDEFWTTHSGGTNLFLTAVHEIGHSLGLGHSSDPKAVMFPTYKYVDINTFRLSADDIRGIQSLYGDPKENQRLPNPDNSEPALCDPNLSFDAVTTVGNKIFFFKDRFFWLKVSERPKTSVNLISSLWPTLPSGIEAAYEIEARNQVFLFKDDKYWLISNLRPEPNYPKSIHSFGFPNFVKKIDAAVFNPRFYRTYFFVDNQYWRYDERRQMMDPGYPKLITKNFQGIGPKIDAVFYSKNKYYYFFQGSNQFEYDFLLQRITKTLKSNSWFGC
Chain of Stromelysin-1 (P08254 whole entry, the tested form may be a part): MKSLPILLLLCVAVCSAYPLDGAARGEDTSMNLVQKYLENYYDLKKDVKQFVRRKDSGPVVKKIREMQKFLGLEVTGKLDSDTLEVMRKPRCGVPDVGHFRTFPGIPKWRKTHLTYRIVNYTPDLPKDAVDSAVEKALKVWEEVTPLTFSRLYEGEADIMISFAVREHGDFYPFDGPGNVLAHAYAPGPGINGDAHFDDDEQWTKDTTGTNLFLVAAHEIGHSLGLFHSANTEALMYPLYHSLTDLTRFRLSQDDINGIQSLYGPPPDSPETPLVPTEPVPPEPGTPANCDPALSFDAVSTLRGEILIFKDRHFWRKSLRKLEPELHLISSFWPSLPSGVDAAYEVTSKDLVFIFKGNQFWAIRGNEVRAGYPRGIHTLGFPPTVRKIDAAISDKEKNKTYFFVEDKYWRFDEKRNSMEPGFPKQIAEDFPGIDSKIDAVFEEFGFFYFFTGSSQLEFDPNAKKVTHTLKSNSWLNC
Chain of Neutrophil collagenase (P22894 whole entry, the tested form may be a part): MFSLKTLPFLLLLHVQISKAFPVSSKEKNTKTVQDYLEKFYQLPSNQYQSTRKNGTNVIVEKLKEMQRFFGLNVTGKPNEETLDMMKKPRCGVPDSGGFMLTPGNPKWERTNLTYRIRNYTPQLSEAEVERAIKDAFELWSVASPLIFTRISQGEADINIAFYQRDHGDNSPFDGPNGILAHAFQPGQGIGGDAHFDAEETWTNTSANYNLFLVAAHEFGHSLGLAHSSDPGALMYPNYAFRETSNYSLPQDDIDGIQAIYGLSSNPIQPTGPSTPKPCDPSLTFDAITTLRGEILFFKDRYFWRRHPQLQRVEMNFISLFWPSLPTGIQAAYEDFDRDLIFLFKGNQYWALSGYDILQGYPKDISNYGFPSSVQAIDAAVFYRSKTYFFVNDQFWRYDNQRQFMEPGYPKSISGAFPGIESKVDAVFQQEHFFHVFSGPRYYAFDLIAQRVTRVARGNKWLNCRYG
Chain of Matrix metalloproteinase-9 (P14780 whole entry, the tested form may be a part): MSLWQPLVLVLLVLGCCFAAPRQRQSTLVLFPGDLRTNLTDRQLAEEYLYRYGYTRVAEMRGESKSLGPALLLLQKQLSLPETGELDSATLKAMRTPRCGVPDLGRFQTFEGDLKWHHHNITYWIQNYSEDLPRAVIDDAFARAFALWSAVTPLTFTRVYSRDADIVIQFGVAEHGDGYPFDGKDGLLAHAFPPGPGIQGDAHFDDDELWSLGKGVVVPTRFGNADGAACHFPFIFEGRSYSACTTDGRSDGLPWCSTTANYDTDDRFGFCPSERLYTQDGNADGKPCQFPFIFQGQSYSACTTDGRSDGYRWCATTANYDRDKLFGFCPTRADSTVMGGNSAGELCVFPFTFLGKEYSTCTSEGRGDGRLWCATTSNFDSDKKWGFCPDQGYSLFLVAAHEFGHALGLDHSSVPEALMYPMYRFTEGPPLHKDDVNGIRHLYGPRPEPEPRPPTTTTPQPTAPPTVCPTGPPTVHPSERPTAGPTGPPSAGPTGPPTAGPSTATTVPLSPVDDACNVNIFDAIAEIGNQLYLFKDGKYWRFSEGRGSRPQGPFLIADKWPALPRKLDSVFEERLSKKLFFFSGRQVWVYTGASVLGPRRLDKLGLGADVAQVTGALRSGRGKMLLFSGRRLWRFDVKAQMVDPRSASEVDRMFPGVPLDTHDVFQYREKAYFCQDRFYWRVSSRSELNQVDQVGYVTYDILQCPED
Chain of 72 kDa type IV collagenase (P08253 whole entry, the tested form may be a part): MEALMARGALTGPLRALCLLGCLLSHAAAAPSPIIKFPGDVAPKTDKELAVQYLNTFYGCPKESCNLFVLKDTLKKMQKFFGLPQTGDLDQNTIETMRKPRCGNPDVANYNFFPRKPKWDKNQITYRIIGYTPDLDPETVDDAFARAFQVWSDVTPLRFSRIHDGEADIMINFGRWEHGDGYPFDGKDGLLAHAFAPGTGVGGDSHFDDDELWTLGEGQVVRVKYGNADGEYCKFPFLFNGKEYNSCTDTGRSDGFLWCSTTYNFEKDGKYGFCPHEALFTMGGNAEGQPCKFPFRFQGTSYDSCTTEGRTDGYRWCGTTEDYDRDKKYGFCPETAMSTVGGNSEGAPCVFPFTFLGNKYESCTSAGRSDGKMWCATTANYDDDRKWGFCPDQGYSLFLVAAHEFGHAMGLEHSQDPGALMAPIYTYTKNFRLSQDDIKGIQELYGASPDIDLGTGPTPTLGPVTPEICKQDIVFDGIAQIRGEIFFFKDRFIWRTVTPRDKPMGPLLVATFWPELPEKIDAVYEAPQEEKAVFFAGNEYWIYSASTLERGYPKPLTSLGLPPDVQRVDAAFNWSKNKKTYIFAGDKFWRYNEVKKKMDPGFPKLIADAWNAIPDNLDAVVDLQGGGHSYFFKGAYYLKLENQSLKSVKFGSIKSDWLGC

Compound	IC50 (Matrilysin) [µM]	IC50 (Interstitial collagenase) [µM]	IC50 [1] [µM]	IC50 (Stromelysin-1) [µM]	IC50 [2] [µM]	IC50 (Neutrophil collagenase) [µM]	IC50 [3] [µM]	IC50 [4] [µM]	IC50 [5] [µM]	AUC at 336 h [6] [µg·h/mL]	Activity (Rattus norvegicus [14])	other results
O=C(OCc1ccccc1)c1cn2c(=O)n(Cc3ccccc3)c(=O)cc2s1	> 100	> 100	> 100	> 100	> 100	> 100	> 100	> 100	> 100	–	–	–
CNC(=O)[C@H](Cc1c[nH]c2ccccc12)NC(=O)[C@@H](CC(=O)NO)CC(C)C [ILOMASTAT]	0.033	–	–	0.007	0.0051	–	0.0034	–	0.0047	–	–	IC50 (Collagenase 3): 0.0052 µM
Cn1c(=O)n(Cc2ccc(C(=O)O)cc2)c(=O)c2cc(C#CCc3ccccc3)ccc21	> 30	> 30	> 30	> 30	> 100	> 100	> 30	> 100	> 30	30	Non-toxic	AUC at 840 h [7]: 200 µg·h/mL; solubility [8]: < 3 µM; solubility [9]: 20 µM (≈ 8.49 µg/mL); solubility [10]: < 3 µM; Activity (Rattus norvegicus [11]): Active; Activity (Oryctolagus cuniculus [12]): 51%; AUC at 24 h [13]: 1010 µg·h/mL; IC50 (Cartilage tissue): 1.3 µM; IC50 [15]: > 25 µM; Activity (Oryctolagus cuniculus [16]): 68%; AUC at 24 h [17]: 6 µg·h/mL; IC50 [18]: > 25 µM
CC(C)[C@@H](NS(=O)(=O)c1ccc(-c2ccc(Br)cc2)cc1)C(=O)NO	–	–	–	–	–	–	–	–	–	94	Toxic	–
Collagenase 3 (Homo sapiens) (from UniProt P45452)	–	–	–	–	–	–	–	–	–	–	–	Km [19]: 48 µM
